# Assay outcomes from PubChem.
# This is a sample that favours compounds with a hit; in the whole collection about 4.6% have one here.
# FAS TE block: FAS thioesterase (human) inhibition; inhibition, % at 15 µM; P49327; actives 0.67% (n = 360,000); AID 602261; recombinant FAS-TE, OMFH fluorogenic substrate, fluorescence endpoint;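 active = compounds whose normalised, plate-corrected inhibition of enzyme fluorescence in the single-dose primary screen is 50% or more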;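 also: 0% = DMSO with enzyme and 100% = substrate without enzyme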
# Target sequence (P49327 whole entry, looked up): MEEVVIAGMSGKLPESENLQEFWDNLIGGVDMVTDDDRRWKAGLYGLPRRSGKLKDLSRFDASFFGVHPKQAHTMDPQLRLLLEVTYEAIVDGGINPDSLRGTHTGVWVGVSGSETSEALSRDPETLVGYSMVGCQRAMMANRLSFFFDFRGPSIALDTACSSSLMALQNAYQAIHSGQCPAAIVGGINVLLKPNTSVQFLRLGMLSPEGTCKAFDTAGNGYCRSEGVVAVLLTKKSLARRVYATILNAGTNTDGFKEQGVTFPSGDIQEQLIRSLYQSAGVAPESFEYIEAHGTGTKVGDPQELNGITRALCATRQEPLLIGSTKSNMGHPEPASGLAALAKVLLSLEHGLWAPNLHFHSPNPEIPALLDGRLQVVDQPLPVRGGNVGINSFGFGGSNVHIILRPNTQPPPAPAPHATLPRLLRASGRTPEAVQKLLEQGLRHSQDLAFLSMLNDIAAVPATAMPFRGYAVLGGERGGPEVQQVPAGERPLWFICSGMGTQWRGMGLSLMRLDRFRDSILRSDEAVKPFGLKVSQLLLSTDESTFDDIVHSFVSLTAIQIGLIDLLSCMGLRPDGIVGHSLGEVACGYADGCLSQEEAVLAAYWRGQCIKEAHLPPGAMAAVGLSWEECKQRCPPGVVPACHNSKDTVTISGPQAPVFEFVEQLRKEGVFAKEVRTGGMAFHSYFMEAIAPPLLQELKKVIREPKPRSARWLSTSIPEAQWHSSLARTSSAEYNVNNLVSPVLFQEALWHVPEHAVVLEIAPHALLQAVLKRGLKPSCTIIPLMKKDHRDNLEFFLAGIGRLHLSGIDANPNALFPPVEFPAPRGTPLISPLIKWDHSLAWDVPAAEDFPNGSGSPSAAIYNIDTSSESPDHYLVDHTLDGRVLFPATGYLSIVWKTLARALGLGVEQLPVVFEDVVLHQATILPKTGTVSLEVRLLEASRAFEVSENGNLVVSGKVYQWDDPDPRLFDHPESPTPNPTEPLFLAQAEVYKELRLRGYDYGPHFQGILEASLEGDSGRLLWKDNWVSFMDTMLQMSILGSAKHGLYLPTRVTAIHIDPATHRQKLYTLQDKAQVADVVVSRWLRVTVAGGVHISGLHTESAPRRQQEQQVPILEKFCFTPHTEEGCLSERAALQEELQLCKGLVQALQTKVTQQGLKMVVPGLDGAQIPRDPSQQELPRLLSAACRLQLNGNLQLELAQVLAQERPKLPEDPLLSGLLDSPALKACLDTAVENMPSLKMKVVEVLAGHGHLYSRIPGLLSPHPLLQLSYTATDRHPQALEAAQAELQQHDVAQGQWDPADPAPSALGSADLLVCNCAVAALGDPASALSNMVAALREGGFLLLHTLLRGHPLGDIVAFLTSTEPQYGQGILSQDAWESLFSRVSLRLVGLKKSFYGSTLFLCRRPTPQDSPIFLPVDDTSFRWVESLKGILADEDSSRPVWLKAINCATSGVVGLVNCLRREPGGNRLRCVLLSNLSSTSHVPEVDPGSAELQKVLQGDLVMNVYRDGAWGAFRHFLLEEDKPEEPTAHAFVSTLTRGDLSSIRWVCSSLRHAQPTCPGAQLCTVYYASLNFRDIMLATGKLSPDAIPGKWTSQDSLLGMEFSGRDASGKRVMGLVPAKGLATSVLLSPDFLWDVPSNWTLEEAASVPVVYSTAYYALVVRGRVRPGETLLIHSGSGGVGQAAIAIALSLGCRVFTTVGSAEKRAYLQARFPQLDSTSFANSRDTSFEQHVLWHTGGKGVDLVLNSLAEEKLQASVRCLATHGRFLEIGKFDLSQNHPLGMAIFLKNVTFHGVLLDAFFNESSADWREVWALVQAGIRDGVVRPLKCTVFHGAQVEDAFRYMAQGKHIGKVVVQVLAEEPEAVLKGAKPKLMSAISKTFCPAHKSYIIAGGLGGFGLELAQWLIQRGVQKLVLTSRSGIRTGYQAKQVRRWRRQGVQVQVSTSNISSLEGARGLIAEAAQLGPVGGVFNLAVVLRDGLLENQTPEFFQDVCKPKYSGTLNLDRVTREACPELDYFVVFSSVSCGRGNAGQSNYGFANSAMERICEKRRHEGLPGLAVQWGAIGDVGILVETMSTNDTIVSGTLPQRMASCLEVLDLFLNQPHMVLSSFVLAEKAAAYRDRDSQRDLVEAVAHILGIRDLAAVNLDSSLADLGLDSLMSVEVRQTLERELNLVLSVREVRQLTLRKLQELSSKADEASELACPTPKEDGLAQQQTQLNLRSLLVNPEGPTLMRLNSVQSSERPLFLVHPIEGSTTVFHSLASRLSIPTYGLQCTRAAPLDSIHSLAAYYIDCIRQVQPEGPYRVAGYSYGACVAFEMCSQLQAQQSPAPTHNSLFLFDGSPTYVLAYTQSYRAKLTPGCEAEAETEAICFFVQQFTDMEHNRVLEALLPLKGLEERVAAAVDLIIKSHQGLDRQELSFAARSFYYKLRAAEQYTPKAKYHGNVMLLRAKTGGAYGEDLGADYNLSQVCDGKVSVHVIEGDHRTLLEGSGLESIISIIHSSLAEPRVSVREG
# M18AAP inhibitor: PfM18AAP enzyme inhibition; recombinant PfM18AAP, H-Glu-NHMec fluorogenic cleavage; inhibition, % at 7.35 µM; actives 1.2% (n = 290,000);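 active = inhibition above the campaign mean inhibition over all tested compounds plus 3 SD, cut at about 28% in these data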;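 also: 0% = plate median of test compound wells and 100% = 2 mM ZnCl2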
# UCH37 DUB inh: blocks the human deubiquitinase UCH37. Q9Y5K5. purified proteasome/UCH37, Ub-AMC cleavage fluorescence. inhibition, % (test concentration not listed). actives 0.33% (n = 330,000);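 active = mean inhibition over replicate wells above about 20%, limit read from the data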;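 also: 0% = compound-free wells with enzyme and 100% = wells lacking proteasome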
#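 Test system – human UCH37 enzyme supplied as purified proteasome complex · Incubation – 30 min preincubation with enzyme, 25 min cleavage at room temperature · Detection – AMC fluorescence from Ub-AMC cleavage, excitation 355 nm, emission 460 nm · Benchmarks – no-proteasome wells (full inhibition) and compound-free wells (no inhibition)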
# ALR inh: inhibitors of human sulfhydryl oxidase ALR. actives 3.8% (n = 290,000). purified ALR, DTT oxidation, H2O2 HRP-luminol luminescence. P55789. inhibition, % (no concentration beside the values);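 active = mean replicate inhibition above about 79%, with every replicate also reaching it, limit read from the data; inconclusive = only one of the two criteria met; inactive = mean below limit and not every replicate reaching it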
# HDAC3 inh: inhibitors of human histone deacetylase 3; AID 2718; inhibition, % at 8.3 µM; recombinant HDAC3, fluorogenic peptide/trypsin coupled, fluorescence; actives 0.15% (n = 320,000); in the data active = inhibition above about 26%, passing the limit was not always enough; inconclusive = no clear call, values can overlap the other calls
# Rtt109 HAT inh: blocks Candida albicans Rtt109/Vps75 acetyltransferase activity; actives 0.16% (n = 330,000); AID 540336; inhibition, % at 34.9 µM; purified Rtt109/Vps75, ThioGlo CoA-SH fluorescence, 4 h; Q5AAJ8;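 active = inhibition of at least 50% in every replicate; inconclusive = best replicate reaches 50% inhibition but some replicates fall short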
# * = called active by the depositor; i = inactive; ? = inconclusive; nt = no result given.
SMILES,FAS TE block,M18AAP inhibitor,UCH37 DUB inh,ALR inh,HDAC3 inh,Rtt109 HAT inh
Cc1nnsc1SCCNC(=O)c1c(F)cccc1F,-2,-3,1,2,4,3
CCOC(=O)NC(=O)COC(=O)CCCSc1nc2ccccc2s1,0,-1,0,93*,-3,1
CCc1c(C)nc(SCc2cccnc2)[nH]c1=O,-1,-6,3,99*,-5,-13
C=CCN1C(=O)C(Cc2ccccc2)SC1=NN=Cc1cccs1 (stereo unspecified),nt,nt,-1,nt,nt,nt
CCCN1C(=O)/C(=C/c2ccc(N3CCOCC3)cc2)NC1=S,-24,7,4,74,11,1
COC(=O)CCC(=O)NC(=S)Nc1sc(C)c(C)c1C(N)=O,-10,14,nt,-2,3,-4
O=C1CCCCC1C(Nc1ccc(Br)cc1)c1ccccc1 (stereo unspecified),30,-1,7,29,?,-9
CCCCc1ccc(NC(=O)CSC2=C(C#N)C(c3ccco3)C3=C(CCCC3=O)N2)cc1 (stereo unspecified),16,8,-2,98*,11,-1
Cc1ccc(/C=N/NC(=O)Cc2cccn2C)cc1,-2,10,nt,28,-1,-1
Cc1cc(C(=O)NN=C2CCCC(=O)C2)c(C)n1-c1ccccc1,nt,nt,1,nt,nt,nt
c1ccc(N2CCN(c3ccccc3)C2c2ccncc2)cc1,10,0,-1,86*,-1,-3
O=c1c(=Cc2ccccn2)sc2n1CN(c1ccccc1)CN=2,nt,nt,8,nt,nt,nt
CC(=NNc1ccc(S(=O)(=O)Nc2ccccc2)cc1[N+](=O)[O-])c1ccncc1,nt,nt,6,nt,nt,nt
O=C(NN1C(=O)c2ccccc2NC1c1ccccn1)c1ccc(Br)cc1 (stereo unspecified),-5,23,-20,0,-6,0
CCCc1cc(=O)[nH]c(Nc2ccc(O)cc2)n1,-9,-3,1,99*,1,-5
CCC(=O)NC(=S)Nc1ccccc1C(F)(F)F,-8,-9,0,68,3,9
C=C(C)Cn1c(N)cc(=O)nc1SCC(=O)Nc1cccc(C(F)(F)F)c1,-9,-8,3,97*,-4,-1
CCOC(=O)N1CCN(C(=O)C(=O)NN=Cc2ccc(OC)cc2OC)CC1,nt,nt,6,nt,nt,nt
Cc1ccc(NC2CCCN(C(=O)c3ccc(F)cc3)C2)cc1C (stereo unspecified),-1,7,0,90*,10,11
COc1cccc(C2c3[nH]c4ccccc4c3C[C@H]3C(=O)N(CCCO)CC(=O)N23)c1OC (stereo partly specified),-3,-1,3,27,0,4
O=C(CCN1CCN(c2ccccc2)CC1)NN=Cc1ccccc1O,nt,nt,-24,nt,nt,nt
CC(C)C[C@H](NC(=O)c1[nH]cnc1C(=O)N[C@@H](C)C(=O)OC(C)(C)C)C(=O)OCc1ccccc1,21,nt,2,-4,?,-14
COc1ccc(N2CCN(C(CNC(=O)COc3ccccc3)c3ccco3)CC2)cc1 (stereo unspecified),2,nt,-3,89*,1,6
Oc1ccccc1/C=N/Nc1ccccc1,14,0,nt,99*,8,1
COc1ccc(N(C)S(=O)(=O)c2cccc(C(=O)Nc3nc(C)cs3)c2)cc1,14,nt,0,97*,11,9
SMILES,FAS TE block,M18AAP inhibitor,UCH37 DUB inh,ALR inh,HDAC3 inh,Rtt109 HAT inh
COc1cc(/C=N/NC(=O)c2ccccc2)ccc1O,-7,-1,nt,100*,-1,-6
Oc1c(Br)cc(Br)cc1C=Nc1nc2c(s1)CCCC2,nt,nt,2,nt,nt,nt
O=S(=O)(Nc1ccc(NS(=O)(=O)c2ccccc2)c(Cl)c1)c1ccccc1,-1,nt,4,nt,nt,-1
Cc1nn(Cc2cccc(C(=O)NN)c2)c(C)c1Cl,-8,7,0,97*,5,11
COc1ccccc1NC1=C(Cl)C(=O)N(C2CCCCC2)C1=O,14,6,6,7,1,52*
O=C(CSc1nnc(Cc2ccccc2)n1Cc1ccco1)NC12CC3CC(CC(C3)C1)C2,20,1,3,-7,5,15
CC(C)(C)C(=O)Nc1ccc(C(=O)N/N=C/c2ccccc2OC(=O)c2ccccc2)cc1,29,0,nt,-1,35*,-13
CCC(C)=NNc1nc(-c2cc3cccc(OC)c3oc2=O)cs1,nt,nt,-6,nt,nt,nt
COc1cc(-c2oc3cc(O)cc(O)c3c(=O)c2O[C@@H]2O[C@H](COC3O[C@@H](C)[C@H](O)[C@@H](O)[C@H]3O)[C@@H](O)[C@H](O)[C@H]2O)ccc1O (stereo partly specified),-15,nt,4,94*,-4,7
CN1CCN(C(=O)c2cc3c(=O)n4ccccc4nc3s2)CC1,-5,29*,i,nt,-98,11
COc1ccc(OC)c(/C=C2\SC(=S)N(C(C(=O)O)c3ccccc3)C2=O)c1 (stereo unspecified),0,24,12,nt,1,66*
Cc1cc(C)c2ccc(N)nc2c1O,0,6,1,91*,4,9
Cc1ccc(-c2csc(NN=Cc3ccco3)n2)c(C)c1,nt,nt,3,nt,nt,nt
Oc1ccc(C2CNCc3sccc32)cc1O (stereo unspecified),-4,nt,2,98*,12,6
CC(=NNc1ccc(F)cc1)c1ccncc1,nt,nt,-1,nt,nt,nt
CC(C)(C)C(=O)NC1=NCCS1,-7,-3,3,100*,-7,-6
S=c1[nH]nc(-c2ccc(Cl)cc2)n1/N=C/C=C/c1ccco1,14,16,nt,99*,6,5
COc1ccccc1NC(=O)CN1CCSc2ccccc21,8,2,5,80*,2,3
Cc1cccc(NC(=S)NCc2ccccn2)c1,-1,4,4,5,-2,-3
COc1ccc(-c2nc(CSCC(=O)N3CCc4ccccc43)c(C)o2)cc1OC,0,-8,-2,99*,4,12
C/C(C=NNC(=O)CN1CCN(Cc2ccc(Cl)cc2)CC1)=C\c1ccco1,nt,nt,8,nt,nt,nt
CCn1c2ccccc2c2cc(NC(=O)CC(C)=NNC(=O)c3ccccc3N)ccc21,nt,nt,-200,nt,nt,nt
CC(=O)c1ccc(NC(=O)/C(C#N)=C/c2ccncc2)cc1,-7,13,3,98*,-3,3
Cn1[nH]c(-c2ccccc2)c(C=NO)c1=O,nt,nt,2,nt,nt,nt
CCCCc1c(O)nc(SCC(=O)N2CCOCC2)n(-c2ccc(OC)cc2)c1=O,-4,-6,4,9,4,-42
SMILES,FAS TE block,M18AAP inhibitor,UCH37 DUB inh,ALR inh,HDAC3 inh,Rtt109 HAT inh
CC(=O)Nc1ccc(NC(=O)C(C)c2cccc(C(=O)c3ccccc3)c2)cc1 (stereo unspecified),-1,-2,4,-3,1,5
CCN1C(=O)/C(=C2\C=Cc3ccccc3N2CC)SC1=S,38,3,4,nt,4,18
CC(=NNc1nc(N2CCCCCC2)nc(N2CCCCCC2)n1)c1ccccc1,nt,nt,0,nt,nt,nt
CCc1sc(N(C(=O)Cc2ccccc2)c2ccc(F)cc2)nc1-c1ccccc1,20,4,24*,0,-5,0
COc1cccc(N2C(=O)CC(Sc3nc(C)cc(C)n3)C2=O)c1 (stereo unspecified),-7,-14,4,-1,-5,-1
COc1cccc(N2CCN(C(=O)Nc3ccccc3Cl)CC2)c1,2,1,9,87*,6,nt
